# Source: PubChem BioAssay
# Shown are actives, neighbours in structure and some others; about 3% of the full set was active somewhere.
# Myeloid diff 2 – promotes myeloid progenitor differentiation | 360,000 tested, 1% active | calls only at 10 µM | ER-HoxA9 myeloid progenitors, lysozyme-GFP differentiation, flow cytometry;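 active means normalized GFP-positive differentiation at or above the plate's own cutoff, the solvent-only control mean plus 3 SD; inconclusive means no clear call, values can overlap the other calls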;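 further: cells exposed to compound for four days before flow analysis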
# HNF4A DNA FP – change in binding of human HNF4 alpha to DNA | P41235 | HNF4a-FITC DNA binding, fluorescence polarization, 1 h | activity change, % at 10 µM | 360,000 tested, 0.3% active | AID 1224865; in the data active means activity change above about 30%, passing the limit was not always enough
# Target sequence (P41235 whole entry, looked up): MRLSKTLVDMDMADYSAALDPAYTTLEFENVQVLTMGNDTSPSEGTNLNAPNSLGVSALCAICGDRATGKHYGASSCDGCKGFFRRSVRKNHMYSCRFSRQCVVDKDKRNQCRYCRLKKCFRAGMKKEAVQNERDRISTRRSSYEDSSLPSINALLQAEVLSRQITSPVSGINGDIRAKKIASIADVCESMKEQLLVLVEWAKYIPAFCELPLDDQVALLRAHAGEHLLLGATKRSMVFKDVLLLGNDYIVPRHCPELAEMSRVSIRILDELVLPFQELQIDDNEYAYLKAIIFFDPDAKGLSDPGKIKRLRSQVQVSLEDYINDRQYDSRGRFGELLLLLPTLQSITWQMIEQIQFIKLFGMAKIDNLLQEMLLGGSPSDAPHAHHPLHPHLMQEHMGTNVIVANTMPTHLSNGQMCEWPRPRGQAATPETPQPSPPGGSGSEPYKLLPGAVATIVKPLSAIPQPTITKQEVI
# SENP1 FRET inh – SENP1 (human) catalytic domain inhibition | 360,000 tested, 0.21% active | recombinant SENP1 catalytic domain, CyPet-SUMO1-YPet FRET cleavage | inhibition, % at 10 µM;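 active means inhibition at least 30% at 10 µM, raw YFP signal under a set limit, fluorescence ratio 0.5 to 1.5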;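 further: 0% = enzyme with DMSO and 100% = no enzyme wells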
#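 material = recombinant human SENP1 catalytic domain, His6-tagged | quantity = 20 pM enzyme | reagent = 25 nM SUMO1 FRET substrate | compound dosing = 10 µM single point, 0.5% DMSO | timing = 50 min enzyme reaction, room temperature, light-protected | detection = FRET, CFP and YFP emission | control set = no-enzyme low, enzyme-DMSO high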
# Pemphigus Ab inh – blocks pemphigus antibody binding to human desmoglein-3; DSG3-coupled beads, scFv-anti-DSG3-GFP binding, flow cytometry; hits give low values; AID 588358; 310,000 tested, 0.48% active; binding (percent of control), % at 10 µM;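 active means binding more than 3 SD below its plate's average and above zero; inconclusive means below that plate limit but binding exactly zero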;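 further: hits lower antibody fragment binding to DSG3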
# Granule exo inh – blocks lytic granule exocytosis | TALL-104 LAMP-1 surface exposure, flow cytometry; cells stimulated with thapsigargin and PMA | inhibition, % at 10 µM | 360,000 tested, 0.66% active | AID 651702;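 active means inhibition above about 55%, limit read from the data; inconclusive means no clear call, values can overlap the other calls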
# H9c2 protect – modulators protecting cardiomyocytes from myocardial damage; H9c2 cardiomyocytes, H2O2 injury protection, ATPLite, 2 h; protection from H2O2 cell death, % at 20 µM; 360,000 tested, 0.63% active;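 active means compounds giving at least 50% protection of heart cells from peroxide-induced death in the single-dose screen, raw or plate-pattern-corrected value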;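 further: 0% = DMSO wells with peroxide and 100% = DMSO wells without peroxide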
# * = called active by the depositor; i = inactive; ? = inconclusive; · = no result shown; + = active, no number.
SMILES,Myeloid diff 2,HNF4A DNA FP,SENP1 FRET inh,Pemphigus Ab inh,Granule exo inh,H9c2 protect
Cc1sc2ncn(CC(=O)N3CCN(c4ccccn4)CC3)c(=O)c2c1S(=O)(=O)N1CCCCC1,i,4,-4,·,-5,0
Cc1ccc(S(=O)(=O)N2CCCCC2)cc1C(=O)NCCN1CCOCC1,i,0,1,106,6,-2
O=C(N/N=C/c1ccccn1)c1ccncc1,·,2,1,93,-7,19
O=C(CCC1CCCN(c2ncccn2)C1)NCc1ccc(F)c(F)c1 (centres undefined),i,-3,2,97,-1,4
Cc1ccc(C)c(S(=O)(=O)N2CCN(C(=O)C3CCN(c4ncnc5sc(C)c(C)c45)CC3)CC2)c1,+,-6,-2,105,2,-10
CCc1c(C)nc2cc(-c3cc(OC)cc(OC)c3)nn2c1N1CCN(CCN2CCOCC2)CC1,i,2,3,115,2,91*
COC1OC2COC(c3ccccc3)OC2C(O)C1NC(=O)c1ccccc1 (centres undefined),i,1,1,·,-3,1
COC(=O)[C@H](C)N(Cc1ccc(Cl)c(Cl)c1)S(=O)(=O)CCN1CCCC1,i,3,-1,107,5,10
COc1ccccc1-n1c(SCC(=O)Nc2cccc(C)c2)nc2c(c1=O)SCC2,+,6,-6,97,15,12
O=C(/C=C/c1ccc([N+](=O)[O-])cc1)c1ccccc(=O)c1O,·,-1,-35,93,56*,10
CCCCNC1=CC(=O)C(=O)c2ccccc21,+,-3,1,99,7,-26
COc1ccc(NS(=O)(=O)c2ccc3c(c2)NC(=O)CC(=O)N3)cc1OC,i,-2,4,89,-1,-1
Cc1ccc(CNC(=O)CNC(=O)[C@@H]2Cc3ccccc3CN2C(=O)OC(C)(C)C)cc1,i,0,0,·,-17,-3
O=C(COC(=O)c1c2c(nc3ccccc13)/C(=C/c1cccc([N+](=O)[O-])c1)CCC2)NC1CCS(=O)(=O)C1 (centres undefined),i,1,-1,100,2,59*
OCC[C@@H]1C[C@H](O)[C@@H](O)[C@]2(OCc3ccc4ccccc4c32)O1,i,-3,0,98,2,6
C[C@]12CC[C@@H]3c4ccc(OC(=O)c5ccccc5)cc4CC[C@H]3[C@@H]1CC[C@@H]2O,i,-2,3,97,60*,-24
CCCCCCCCCCCCCCCC(O)C[N+](C)(C)CCO (centres undefined),?,7,0,·,-9,-12
COc1cccc(C(=O)NC(=S)Nc2ccccc2N2CCCC2)c1,i,-2,-7,114,-1,1
CCN(CC)CCCNC(=S)N1CCN(c2nc(-c3ccc(F)cc3)cs2)CC1,i,0,11,119,69*,-18
Cc1cc(C)c2cc3c(N)c(C(=O)N4CCOCC4)sc3nc2c1,i,4,-6,104,-4,6
Cc1nc(SCc2nc3c(C)cccc3[nH]2)c2oc3ccccc3c2n1,i,6,-4,101,6,6
CC[n+]1c(/C=C/Nc2ccccc2)oc2ccccc21,+,29,-17,137,6,-14
Cc1ccc(S(=O)(=O)Nc2ccccc2C(C(=O)OC(C)(C)C)C(=O)OC(C)(C)C)cc1,i,1,0,·,10,·
COc1cccc(CC2(CO)CCN(C(=O)NCCc3ccccc3)CC2)c1,+,-5,0,104,0,-4
COc1ccc(NC(=O)CN(C)S(=O)(=O)c2ccc(Br)s2)cc1,?,0,3,-22*,9,-5
SMILES,Myeloid diff 2,HNF4A DNA FP,SENP1 FRET inh,Pemphigus Ab inh,Granule exo inh,H9c2 protect
CCOC(=O)c1c(NC(=O)c2cccs2)sc2c1CC(C)(C)OC2,i,-3,-4,102,67*,24
Cc1nc([N+](=O)[O-])cn1CC(=O)c1ccc(F)cc1,i,77*,3,107,-2,1
Oc1ccc(N=Nc2c(O)ccc3ccccc23)cc1,?,3,10,101,-6,-20
Cc1cccc(C(=O)NCCNc2nc3cc(C)c(C)cc3cc2C)c1,i,60*,2,96,17,-10
COc1ccc(N=Cc2sc(O)c3ccccc23)cc1,i,80,-20,123,4,51*
CCCCn1c(=O)[nH]c(=O)c2c1ncn2Cc1ccco1,i,3,-6,103,0,3
Cn1c(N)c(C(=O)COC(=O)C2Cc3ccccc3CN2S(C)(=O)=O)c(=O)n(C)c1=O (centres undefined),i,-3,-1,76*,-13,10
O=C(NCc1cccnc1)c1cc(C(=O)NCc2cccnc2)cc([N+](=O)[O-])c1,i,-1,1,102,6,2
COc1cccc(/C=N/NC(=O)c2c(C)nc3ccc(Br)cn23)c1O,?,4,-25,102,-2,58*
CCC(=O)N1CCc2cc(S(=O)(=O)CCC(=O)N(C)c3ccc(OC)cc3)ccc21,i,3,2,105,0,1
Cn1c(SCC(=O)NC2CCCCC2)nnc1C(F)(F)F,i,1,0,108,6,6
COc1ccc(C2C(C#N)=C(N)SC(N)=C2C#N)cc1OC,+,116,-21,·,-2,5
CN1CCN(C(=O)/C(=C/c2ccccc2F)NC(=O)c2ccccc2)CC1,i,1,0,89,0,-1
CC(/C=C/c1ccccc1)=N/O,i,-1,2,97,-2,-7
O=[N+]([O-])c1ccc(Nc2nc(NC3CCCCC3)nc(N3CCCC3)n2)cc1,i,3,1,84,78*,-7
c1coc(CNc2c3c(nc4ccccc24)CCC3)c1,+,-13,-44,158,0,-10
Cc1cc(N=Cc2c(O)ccc3cc(Br)ccc23)no1,i,-8,-108,108,-1,66*
O=C1CN(S(=O)(=O)c2ccccc2)CCN1,i,0,0,92,-7,0
C=CCc1ccccc1OCC(=O)N/N=C/c1ccc(OC(C)=O)cc1OC(C)=O,?,2,-9,95,14,73*
Cc1[nH]c2ccccc2c1/C=N/Nc1nc2ccccc2[nH]1,i,-1,-8,102,72*,-18
O=C1/C(=C\c2ccco2)SC(=S)N1c1ccccc1,i,6,1,107,0,1
